One compound from ChEMBL document CHEMBL4477178, “Biflorin, Isolated from the Flower Buds of Syzygium aromaticum L., Suppresses LPS-Induced Inflammatory Mediators via STAT1 Inactivation in Macrophages and Protects Mice from Endotoxin Shock” (J Nat Prod, 2016) can be followed below.

Molecules are shown by their SMILES. Activity calls are given as the source filed them. No cut-off for these calls is given here.

For experiment [1], the system named is Mus musculus. The experiment in a line: In vivo inhibition of LPS-induced STAT1 phosphorylation at Y701 in C57BL/6 mouse liver at 10 mg/kg, ip pretreated for 1 hr followed by LPS challenge for 6 hrs by Western blot analysis. Type of experiment: functional, organism-based. The gist of the method:
(§1)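 Male C57BL/6 mice given 10 mg/kg i.p. or vehicle 1 h before LPS (Salmonella enterica, 25 mg/kg i.p.); liver collected 6 h after LPS, frozen at −80 °C. Liver mRNA by SYBR qRT-PCR normalized to β-actin; protein by Western blot for p-STAT1 (Y701, S727). Eight mice per group; mean ± SD.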

In experiment [2] the test system is RAW264.7. Briefly: Cytotoxicity against mouse RAW264.7 cells assessed as decrease in cell viability after 24 hrs by MTT assay. The class given is cell-based. As to conditions: RAW264.7, 24 h. The gist of the method:
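RAW 264.7 cells seeded at 1 × 10^5 cells/mL in DMEM with 10% FBS and incubated overnight. Exposed to compound (0−400 μM) for 24 h, with or without LPS. MTT added for 4 h at 37 °C, formazan dissolved in DMSO, absorbance read at 540 nm; IC50 derived.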

Experiment [3] deals with Mus musculus. Briefly: Inhibition of LPS-induced COX-2 mRNA expression in C57BL/6 mouse liver at 10 mg/kg, ip pretreated for 1 hr followed by LPS challenge for 6 hrs by qRT-PCR method. Type of experiment: functional, organism-based. The method, boiled down: as §1
Background: Quantitative PCR measures a nucleic acid by following its amplification.

In experiment [4] the test system is RAW264.7. Briefly: Antiinflammatory activity in mouse RAW264.7 cells assessed as inhibition of LPS-induced COX-2 mRNA expression at 60 uM after 2 to 12 hrs by qRT-PCR method. Type of experiment: functional, cell-based. The gist of the method: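 RAW 264.7 stimulated with LPS 10 ng/mL with or without 60 μM for 2, 4, 6 and 12 h. Total RNA (1 μg) reverse-transcribed with MuLV RT and random primer; SYBR green real-time qPCR with gene-specific primers, triplicate Ct normalized to β-actin. Mean ± SD, three independent experiments.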

Experiment [5] concerns Rattus norvegicus. The experiment in a line: Antiinflammatory activity in Sprague-Dawley rat assessed as inhibition of croton oil-induced ear edema at 5 mg/kg, ip administered 1 hr before croton oil challenge measured after 3 hrs post challenge relative to control. The class given is functional. The gist of the method:
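Male SD rats given compound i.p. (5, 10 or 15 mg/kg) 1 h before topical croton oil (5% in 100 μL acetone) on the inner right ear; the left ear received acetone alone. After 3 h, rats were killed and 6 mm ear punches were taken and measured for thickness. Inhibition calculated relative to the croton-oil-only group; seven rats per group.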

Experiment [6] relates to RAW264.7. Briefly: Antiinflammatory activity in mouse RAW264.7 cells assessed as inhibition of LPS-induced IL-6 production at 60 uM preincubated for 1 hr followed by LPS challenge for 24 hrs by ELISA method. Type of experiment: functional. The method, boiled down: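 RAW 264.7 cells in DMEM with 10% FBS, plated at 2 × 10^5 cells/mL and incubated overnight. Pretreated with compound (15, 30 or 60 μM) for 1 h, then LPS 10 ng/mL for 24 h. PGE2 measured by competitive colorimetric ELISA, TNF-α and IL-6 by ELISA, in diluted medium. NS-398 3 μM as positive control for PGE2. Mean ± SD, three independent experiments; IC50 given for PGE2.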

Experiment [7] has as its system Rattus norvegicus. Briefly: Antiinflammatory activity in Sprague-Dawley rat assessed as inhibition of croton oil-induced inflammatory cell infiltration at 10 mg/kg, ip administered 1 hr before croton oil challenge measured after 3 hrs by hematoxylin and eosin staining based assay. Type of experiment: functional, organism-based. The method, boiled down: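 SD male rats dosed i.p. (10 mg/kg) 1 h before topical croton oil (5% in acetone) on inner right ear; left ear got acetone only. At 3 h rats sacrificed, 6 mm ear punches taken, fixed in 4% paraformaldehyde overnight, paraffin-embedded, H&E-stained for edema and inflammatory cell infiltrate; seven animals per group.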

One may read the inhibition as the drop in the measured response relative to a control, in per cent. As usually defined, the IC50 is the concentration at which inhibition is half-maximal. As usually defined, the inhibition in vivo is the share of the control response that was lost under treatment. As to `Cc1cc(=O)c2c(O)c([C@@H]3O[C@H](CO)[C@@H](O)[C@H](O)[C@H]3O)c(O)cc2o1` [BIFLORIN], the inhibition entry in experiment [1], in experiment [3], in experiment [4] and in experiment [7] was “Active” in each case. Moreover, the IC50 in experiment [2] worked out at 140 µM. The inhibition in vivo at 5 mg/kg in experiment [5] is 33.4%. For the same compound, the inhibition at 60 µM in experiment [6] was 51.3%.
